HIF act – HIF pathway transcriptional activation. U2OS HRE-luciferase reporter, luminescence; normalized: DMSO 0%, desferrioxamine 100%. activation, % at 7.5 µM (by protocol). actives 0.32% (n = 300,000);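 active means mean activation of at least 10% of the iron chelator positive control signal, with at least half of replicates also reaching 10%; inconclusive means mean and replicate majority disagree about reaching 10%; inactive means mean and most replicates under 10%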
PolyA inh – yeast polyadenylation inhibition. S. cerevisiae SKY197-pL101 polyadenylation reporter, beta-gal luminescence; efflux-impaired pdr1/pdr3 knockout yeast; score 100 = 6 SD above DMSO. activity score, % at 12 µM. actives 0.02% (n = 300,000);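 active means lowest replicate activity score at least 50, where 100 means six control SD above control mean; inconclusive means lowest score under 50 but half or more replicates reach 50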;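 further: yeast exposed to compound for 9 h at 30 °C; higher score means more reporter readthrough which indicates perturbed polyadenylation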
Beta apoptosis – beta cell apoptosis inhibition | INS-1E cytokine-induced death, ATP luminescence, 48 h; percent of positive-control rescue, neutral wells zero | protection from apoptosis, % (no concentration beside the values) | actives 0.8% (n = 300,000);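 active means Every replicate reaches about 75%, or at least half do and their mean reaches it too, limit read from the data; inconclusive means At least half of replicates reach the limit but their mean does not; inactive means Under half of replicates reach the limit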;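 further: 0% = cytokine-treated negative control wells and 100% = positive control rescue; higher means more ATP so stronger rescue from cytokine killing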
CSC inhib – blocks cancer stem cells | cancer stem cell-like cells viability, luminescence | actives 1.1% (n = 300,000) | AID 2717 | inhibition, % at 7.5 µM; in the data active means inhibition above about 75%; inconclusive means no clear call, values can overlap the other calls; tested in HMLE shEcad cells
T cruzi repl – T. cruzi replication inhibition | AID 1885 | inhibition, % (concentration not given with the values) | actives 1.4% (n = 300,000) | T. cruzi beta-gal in NIH3T3, luminescence, 90 h;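 active means mean inhibition across valid replicates above about 55%, limit read from the data; inconclusive means mean below that limit but half or more replicates reach it; inactive means mean below it, under half of replicates reach it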;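 further: signal also drops with host cell toxicity which is not excluded here; 0% = plate median of DMSO wells and 100% = zero luminescence signal; higher percent means less beta-gal luminescence so fewer parasites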
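Incubation – ≥90 h infection period, 3 h prior cell attachment · System – NIH/3T3 fibroblasts plus reporter T. cruzi · Doses – compound pinned at 50 nL/well, DMSO · Read-out basis – percent inhibition of parasite-derived β-gal signal · Signal – luminescent β-galactosidase signal after 60 min lysis · Also added – 5000 T. cruzi trypomastigotes/well · Medium – Low-serum DMEM with 2% FBS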
Calb FLC – C. albicans growth modulation with fluconazole. C. albicans CaCi-2 (fluconazole-resistant clinical isolate) + fluconazole, Alamar Blue growth, 48 h. growth inhibition, % (test concentration not listed). actives 0.57% (n = 300,000). AID 1979;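 active means growth inhibition above about 58% in most replicates, limit read from the data, passing the limit was not always enough; inconclusive means exactly half the replicates above a set limit; inactive means most replicates below a set limit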;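 further: all wells also contain fluconazole at 8 µg/ml as a sub-toxic cotreatment; 0% = median of DMSO wells and 100% = median of geldanamycin control wells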
The depositor's hits bear a star; ? = inconclusive; . = no result shown. Most compounds without a hit are left out; they make up all but 3.1% or so of the library.

SMILES	HIF act	PolyA inh	Beta apoptosis	CSC inhib	T cruzi repl	Calb FLC
CCN(CC(=O)Nc1c(F)cccc1F)C(=O)c1ccc(N2C(=O)c3ccccc3C2=O)cc1	-1	-5	5	9	-10	3
O=C(CCCCCn1c(=S)[nH]c2ccc(N3CCOCC3)cc2c1=O)NC1CCN(Cc2ccccc2)CC1	0	3	-3	16	65*	2
CNC(=S)N1N=C(c2ccccc2)CC1c1ccccc1Cl (stereo not drawn)	0	-35	21	0	15	65*
O=C(/C(=C/c1ccc(Cl)cc1)c1nc2ccccc2[nH]1)c1ccccc1	8	-35	104*	58	68*	0
Cc1ccc(-c2nc(Nc3ccc(N4CCOCC4)cc3)c3ccccc3n2)cc1	2	-16	2	90*	18	0
C/C(=N\NC(=O)c1cc(Br)ccc1O)c1ccccn1	-1	-2	105*	96*	-9	32
CCN=c1scc(C)n1/N=C/c1ccc(O)c(O)c1O	-1	-2	-4	9	-2	88*
O=C(COc1ccc(F)cc1Cl)Nc1nc(-c2ccccn2)cs1	-15	7	8	39	76*	-1
O=C1Nc2ccc(Cl)cc2/C1=C/C1CC=CCC1 (stereo not drawn)	394*	-28	-12	33	20	-46
CCc1nnc(NC(=O)CCNC(=O)c2ccco2)s1	0	4	-2	-6	-2	-3
CCCNc1nc2ccccc2n2c(C)nnc12	2	10	-10	-2	0	2
CC(=O)Nc1ccc(NC(=O)CN(c2cccc([N+](=O)[O-])c2)S(C)(=O)=O)cc1	0	7	108*	-17	-2	-12
O=C(Nc1cccc(Cl)c1)c1ccc(F)c(S(=O)(=O)NCc2ccc3c(c2)OCO3)c1	0	-2	45	35	-4	1
O=C(CCS(=O)(=O)c1cccc2nsnc12)N1CCN(C(=O)c2ccco2)CC1	0	5	-2	.	-3	57*
CCC(=O)N1CCN(c2ccnc3cc(Cl)ccc23)CC1	1	4	-4	-10	5	2
COc1ccc2cc(/C=N/NC(=O)CN(c3ccccc3C)S(=O)(=O)c3ccccc3)c(Cl)nc2c1	-3	-1	-4	19	-3	3
O=C(Nc1nc2ccccc2n1CCOc1ccc(Cl)cc1)c1ccco1	0	-6	48	24	57*	4
CNc1nc(SCc2ccccc2Cl)nc2c1CCCC2	0	-17	5	79*	14	24
CCCCn1c(=O)c(CCC(=O)OCC(=O)NCc2ccc(OC)c(OC)c2)nc2ccccc21	0	7	1	.	8	77*
C[C@@]12CCC=C[C@H]1[C@H](c1ccc3ccccc3c1)N(Cc1ccccc1)C2=O	-2	28	-8	86*	22	-5
Cc1ccc(S(=O)(=O)N2CCN(c3nccnc3C#N)CC2)cc1	-1	3	-6	-12	-1	-21
CCOC(=O)N1CCN(C(=O)c2oc3ccc(S(=O)(=O)N4CCCCCC4)cc3c2C)CC1	-1	-2	8	-4	65*	-5
CC1CCN(CC(=O)Nc2cccc(C(=O)Nc3cccc(C(F)(F)F)c3)c2)CC1	0	11	2	44	41	-7
Cc1[nH]c2ccccc2c1C(=O)COC(=O)c1ccc([N+](=O)[O-])s1	-2	-90	18	-5	74*	18
O=C(Nc1ccccc1)NC1CCN(Cc2c(F)cccc2Cl)CC1	0	1	1	21	9	-3
SMILES	HIF act	PolyA inh	Beta apoptosis	CSC inhib	T cruzi repl	Calb FLC
CS(=O)(=O)N(CC(=O)Nc1cccc(F)c1)c1cccc([N+](=O)[O-])c1	0	1	23	-11	-16	-8
CCOc1ccc2nc(NC(=O)C3CCN(S(=O)(=O)c4cnc[nH]4)CC3)sc2c1	0	4	-3	.	-3	2
COc1nc(NCCc2ccc(OC)c(OC)c2)nc(OC)n1	0	0	-3	-6	-4	-5
Cn1c(=NC(=O)CCl)sc2ccccc21	0	-3	-6	10	62*	4
CC(=O)N1CCOc2ccc(S(=O)(=O)N3CCC(C(=O)NCc4ccc(F)cc4)CC3)cc21	0	15	1	2	2	-17
C/C(=N/Nc1ccnc2cc(Cl)ccc12)c1ccc(N)cc1	1	-12	-1	14	60*	0
CCCCN(CC)CCNC(=O)c1cn(-c2ccc(Cl)cc2)c(=O)c2ccccc12	0	-12	10	-9	68*	4
Cc1ccccc1SC1CCN(Cc2nc(C3CC3)no2)CC1	0	-4	-8	-8	20	6
CCN1/C(=C/c2sc(-c3ccccc3C)c[n+]2C)Sc2ccccc21	-1	-17	.	.	66*	106*
Cc1cc(S(=O)(=O)c2ccc([N+](=O)[O-])cn2)ccc1Br	5	-19	17	98*	15	-32
Clc1ccc(OCCOCCNCc2ccccc2)cc1Cl	0	7	.	.	37	-24
CC(=O)Nc1nc(-c2ccc([N+](=O)[O-])cc2)cs1	-1	13	-2	-9	4	19
CCOc1ccc(NC(=O)COC(=O)C23CC4CC(CC(C4)C2)C3)c([N+](=O)[O-])c1	-1	-8	-10	-1	6	-35
COc1ccc(NCc2ccc(OC)c(Cn3ccnc3)c2)c(OC)c1	0	-6	8	0	56*	2
Cc1cc2cc(CN3C(=O)c4ccccc4C3=O)ccc2n1C	0	12	100*	19	83*	6
Cc1ccc(C(=O)O)cc1NC(=O)CSc1ncnc2sc3c(c12)CCC3	0	5	-6	0	1	6
Cc1ccc(NS(=O)(=O)c2cccc(C(=O)Nc3cccnc3)c2)c(C)c1	.	.	4	-1	.	.
CN(CC(=O)Nc1ccc(F)c(F)c1F)C1CCCCC1	0	30	-1	4	0	-4
Cc1c(O)c(S(=O)c2ccccc2)c(=O)n(-c2ccccc2)c1-c1ccccc1 (stereo not drawn)	-1	-1	-3	-5	-10	-8
CN1CCN(C(c2ccc(Br)cc2)c2cc(Cl)c3cccnc3c2O)CC1 (stereo not drawn)	7	-8	73	111*	21	90*
COc1ccc(Nc2ncnc3c2c(C)c(C)n3CCCN(C)C)cc1	2	-4	-6	-11	44	-12
Cc1ccc(-c2nc(Nc3cccc(O)c3)c3ccccc3n2)cc1	2	3	0	112*	1	0
c1ccc(CCNc2nc(-c3ccccn3)nc3ccccc23)cc1	4	-4	96*	43	76*	3
COc1cc(CN2CCc3ccccc3C2)ccc1O	1	0	142*	22	-26	-2

Source: PubChem (Broad Institute)
